Reference: publication PMC3910017 (CPT: Pharmacometrics & Systems Pharmacology, 2014)
Several values for one entry are separate records, joined by “and”; a condition that tells them apart may be missing. Equal values may be shown once. Read-outs that look alike come from different tables or passages of the source.

Assays:
[1] = assay type: in vivo, human
LDL-C [2] = settings: dyslipidemic patients, alone or with statins; cited from earlier work
Metabolism = settings: separate studies
HDL-C [3] = assay: HDL-C percent change from baseline, exposure-response; assay type: in vivo, human; settings: for HDL-C increase as percent of the maximal effect: from EAUC50 and estimated AUC
In short: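 Dyslipidemic patients took placebo or 30, 100 or 500 mg daily for 12 weeks, or 100 mg plus simvastatin 40 mg, atorvastatin 20 mg or rosuvastatin 10 mg. HDL-C was measured by enzymatic assay at weeks 2, 4, 8 and 12. Percent change from baseline was fitted with placebo and statin terms plus a sigmoid Emax on each patient's post hoc steady-state AUC (EAUC50, Hill coefficient), with rate constant K.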

LDL-C [4] = assay: LDL-C percent change from baseline, exposure-response; assay type: in vivo, human
In short: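 Arms were placebo or 30, 100 or 500 mg daily monotherapy, or 100 mg with simvastatin 40 mg, atorvastatin 20 mg or rosuvastatin 10 mg, for 12 weeks. LDL-C was measured by standard enzymatic assay at weeks 2, 4, 8 and 12. Percent change from baseline was modelled with placebo, statin and test-compound Emax terms on post hoc AUC, an interaction term, and time constant K. Covariates included baseline ApoA1.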

[5] = ref J.G. Suico et al., unpublished data, cited from earlier work
[6] = cited from earlier work
Protein binding = assay type: in vitro ADME; settings: separate studies
HDL-C [7] = settings: dyslipidemic patients, alone or with statins; cited from earlier work
[8] = Healthy subject studies of evacetrapib; assay type: in vivo, human; settings: 30-mg single dose, healthy subjects; data not shown
HDL-C [9] = settings: similar exposure-response analysis; cited from earlier work
LDL-C [10] = settings: cited from earlier work
[11] = cited from earlier work; remark: listed apart in the source
[12] = patients in the ILLUMINATE study; cited from earlier work
[13] = week 16–18, 4–6 weeks after last dose, monotherapy groups
[14] = phase III formulation of anacetrapib

## Cc1cc(C)c2c(c1)[C@@H](N(Cc1cc(C(F)(F)F)cc(C(F)(F)F)c1)c1nnn(C)n1)CCCN2C[C@H]1CC[C@H](C(=O)O)CC1 [evacetrapib]
[1]; 30–500 mg, dyslipidemic patients
  Increase of exposure with dose: less than dose-proportional
[1]; CGCL 50 vs 100 ml/minute
  Model-predicted population CL/F lower at CGCL 50 ml/minute than at 100 ml/minute: 10%
[1]; CL/F = 15.3 * (1+0.00105 * DOSE) * (1+0.00198 * (CGCL − 91.28)), DOSE in mg
  Effect of dose on CL/F (covariate coefficient): 0.00105 (21.6%, 0.000726–0.00144)
[1]; dose 30 mg
  CL/F, estimated population value: 13.1 L/h
[1]; dose 100 mg
  CL/F, estimated population value: 17.0 L/h
[1]; dose 500 mg
  CL/F, estimated population value: 25.4 L/h
[1]; final population PK model
  Oral clearance (CL/F), population estimate (%SEE, 95% CI): 15.3 (4.57%, 14.3–16.5) l/hour
  Peripheral volume of distribution (V3/F), population estimate (%SEE, 95% CI): 827 (18%, 600.7–1,071) l
[1]; final population PK model, value fixed, not estimated
  Rate of absorption (Ka): 0.3 hour^-1 and 0.3 (fixed) hour^-1
[1]; human, plasma, oral
  Vd/F: 228 L
LDL-C [2]
  Observed LDL-C decrease: up to 36%
Metabolism
  Metabolism: metabolized primarily by oxidative pathways
HDL-C [3]; 30 mg dose
  HDL-C increase as percent of the maximal effect: ~ 30 % of the maximal effect
HDL-C [3]; 100 mg dose
  HDL-C increase as percent of the maximal effect: ~50 % of the maximal effect
HDL-C [3]; 500 mg dose
  HDL-C increase as percent of the maximal effect: ~80 % of the maximal effect
HDL-C [3]; final HDL-C model
  Time course constant (K) of HDL-C response, population estimate (%SEE, 95% CI): 0.00684 (7.43%, 0.00604–0.00791) hour^−1
HDL-C [3]; final HDL-C model, at median baseline HDL 52.2 mg/dl
  AUC that produced half of maximum effect (EAUC50), HDL-C, population estimate (%SEE, 95% CI): 5,380 (1.54%, 3,930–7,270) h·ng/ml
HDL-C [3]; theoretical maximum at steady state, final HDL-C model
  Maximum effect (Emax) on HDL-C, population estimate (%SEE, 95% CI): 177 (6.55%, 153–207) % change from baseline
HDL-C [3]; [13]
  HDL-C at follow-up visit after discontinuation: returned to levels similar to those of the placebo group
LDL-C [4]; coadministered with atorvastatin, simvastatin or rosuvastatin
  LDL-C response of evacetrapib and the statins, kind of interaction: pharmacologically independent
LDL-C [4]; final LDL-C model
  AUC that produced half of maximum effect (EAUC50), LDL-C, population estimate (%SEE, 95% CI): 4,230 (3.23%, 2,450 to 7,010) h·ng/ml
LDL-C [4]; final LDL-C model, printed as a reduction
  Theoretical maximal mean LDL-C decrease (reduction) relative to baseline: 44.1%
LDL-C [4]; [13]
  LDL-C at follow-up visit after discontinuation: returned to levels similar to those of the placebo group
[5]; healthy subject studies
  Half-life: ~40 h
[5]; healthy subjects, 10–600 mg dose range
  Increase of exposure with dose: less than dose-proportional
[6]; administered alone or in combination with statins
  Safety and tolerability: safe and well tolerated
[6]; dyslipidemic patients
  Changes in mineralocorticoid levels or increases in systolic or diastolic blood pressure: did not cause any significant changes
Protein binding
  Protein bound: > 99%
HDL-C [7]
  Observed HDL-C increase: up to 129%
[8]
  AUC0–∞ increased after a high-fat meal relative to low-fat meal: 41%
  AUC0–∞ reduced in the fasted state relative to low-fat meal: 38%

## COc1cc(F)c(C(C)C)cc1-c1ccc(C(F)(F)F)cc1CN1C(=O)O[C@H](c2cc(C(F)(F)F)cc(C(F)(F)F)c2)[C@@H]1C [anacetrapib]
HDL-C [9]
  Maximal effect on HDL-C: 176%
LDL-C [10]
  LDL-C reduction in combination with atorvastatin, kind of interaction: pharmacologically independent
LDL-C [10]; similar LDL-C model
  Theoretical maximal LDL-C reduction: 80%
[11]
  Increase of exposure with dose: Less than dose-proportional
[11]; [14]
  AUC with high-fat meal vs fasted state: 7.5 fold
  AUC with low-fat meal vs fasted state: 2.2 fold

## CCOC(=O)N1c2ccc(C(F)(F)F)cc2[C@@H](N(Cc2cc(C(F)(F)F)cc(C(F)(F)F)c2)C(=O)OC)C[C@H]1CC [torcetrapib]
[12]
  Adverse cardiovascular events: increased adverse cardiovascular events
